Assay [1] addresses T1, hCCR2 (Homo sapiens, UniProt P41597).
T1 sequence (P41597 1-360 isoform P41597-2): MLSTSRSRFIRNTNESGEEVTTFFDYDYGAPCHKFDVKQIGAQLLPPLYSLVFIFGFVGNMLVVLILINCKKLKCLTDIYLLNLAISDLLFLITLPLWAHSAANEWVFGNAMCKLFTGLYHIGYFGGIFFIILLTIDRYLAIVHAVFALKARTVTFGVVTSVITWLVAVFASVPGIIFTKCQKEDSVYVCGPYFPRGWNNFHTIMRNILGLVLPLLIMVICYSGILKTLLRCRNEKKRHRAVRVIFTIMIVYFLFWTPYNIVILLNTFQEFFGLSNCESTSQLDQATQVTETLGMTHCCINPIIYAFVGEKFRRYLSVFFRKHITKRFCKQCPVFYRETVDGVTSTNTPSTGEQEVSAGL
Description: [3H]-CCR2-RA-[R] displacement binding assay on U2OS-CCR2b membranes. Conditions: displacement of ∼6 nM [3H]-CCR2-RA-[R] from U2OS cells stably expressing CCR2, 25 °C. Summed up: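 U2OS-CCR2b membranes (15–20 μg protein) were incubated with ~6 nM [3H]-CCR2-RA-[R] and at least 6 competitor concentrations. Buffer: 50 mM Tris-HCl, 5 mM MgCl2, 0.1% CHAPS, pH 7.4. Incubation 2 h at 25 °C. Rapid GF/B filtration, ten washes with ice-cold buffer (0.05% CHAPS), scintillation counting. Mean ± SEM of ≥3 experiments in duplicate.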

Assay [2] has as its target T2, hCCR5 (Homo sapiens, UniProt P51681). As to the kind of experiment: Tango β-arrestin recruitment assay in U2OS-CCR5 cells. It is filed as cell-based. Summed up:
(§1)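 Tango bla U2OS cells (human CCR2b or CCR5) were trypsinized and seeded at 10 000 cells/well in FreeStyle medium. Agonist mode: CCL2 or CCL3 for 16 h, 37 °C, 5% CO2. Antagonist mode: 30 min room-temperature preincubation with increasing compound (≤0.5% DMSO final), then 16 h with EC80 CCL2 (5 nM, CCR2) or CCL3 (14 nM, CCR5). LiveBLAzer-FRET B/G substrate 2 h; excitation 400 nm, 460/535 nm emission ratio.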

Assay [3] addresses T1, hCCR2. Description: Tango β-arrestin recruitment assay in U2OS-CCR2 cells. It is filed as cell-based. The settings on record: inhibition of CCL2-induced β-arrestin recruitment in U2OS-CCR2. An outline of the steps:
as §1

For another assay, the system named is CCR2. The settings on record: read-out: IC50 in CCR2 calcium flux assay; previously reported activity; cited from earlier work.
The target of assay [4] is T2, hCCR5. As to the kind of experiment: CCL3-stimulated [35S]GTPγS binding assay on U2OS-CCR5 membranes. The settings on record: CCL3 alone, U2OS-CCR5, 25 °C. It is filed as biochemical. An outline of the steps:
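Membranes from Tango U2OS cells stably expressing human CCR5 (10 μg, with 0.25 mg/mL saponin) were preincubated 30 min at 25 °C with 5 μM GDP and increasing CCL3. Then 0.3 nM [35S]GTPγS was added for 90 min at 25 °C. Stopped with ice-cold Tris/MgCl2, then GF/B filtration. Nonlinear regression.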

Values joined by “and” are separate entries in the source; they are usually repeats but may differ in a detail not shown here. Equal entries are not always repeated.

T2 sequence (P51681 whole entry): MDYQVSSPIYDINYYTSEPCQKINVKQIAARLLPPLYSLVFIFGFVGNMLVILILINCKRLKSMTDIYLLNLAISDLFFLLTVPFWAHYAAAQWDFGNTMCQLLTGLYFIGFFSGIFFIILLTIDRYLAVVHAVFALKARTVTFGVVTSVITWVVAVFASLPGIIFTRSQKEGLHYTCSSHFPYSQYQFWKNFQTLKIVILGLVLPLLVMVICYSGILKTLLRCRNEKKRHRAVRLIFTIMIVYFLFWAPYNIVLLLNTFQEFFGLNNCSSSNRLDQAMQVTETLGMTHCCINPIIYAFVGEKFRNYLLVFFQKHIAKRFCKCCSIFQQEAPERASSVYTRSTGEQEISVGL

Regarding `Nc1nc2[nH]c(C3CC3)c(Cc3cccc(Cl)c3)c(=O)n2n1` [Compound 8, 2-Amino-6-(3-chlorobenzyl)-5-cyclopropyl[1,2,4]triazolo[1,5-a]pyrimidin-7(4H)-one], the “pKi ± SEM” value on hCCR2 [1] is on record as 8.90 ± 0.04. Besides, the “Hill slope (nH)” value was −2.2 ± 0.3 at hCCR5 [2] (inhibition of CCL3-induced β-arrestin recruitment in U2OS-CCR5) and −2.7 at hCCR2 [3]. In addition, in the assay on CCR2, the concentration for half-maximal inhibition (IC50) is 16 nM and ~20 nM.

For `O=c1c(Cc2cccc(Cl)c2)c(C2CC2)[nH]c2ncnn12` [Compound 6, 6-(3-Chlorobenzyl)-5-cyclopropyl[1,2,4]triazolo[1,5-a]pyrimidin-7(4H)-one], the “pKi ± SEM” value at hCCR2 [1] is recorded as 8.76 ± 0.01. In the assay with CCR2, the half-maximal inhibitory concentration (IC50) is about 20 nM.

Regarding “CCL3: human recombinant chemokine, endogenous agonist of CCR5”, in the assay with hCCR5 [2] (agonist, U2OS-CCR5), the “pEC50 of β-arrestin recruitment” value came out at 8.3 ± 0.08 and the “pEC80 of β-arrestin recruitment” value came out at 7.9 ± 0.08. In the assay with hCCR5 [2] (read-out: EC50 of β-arrestin recruitment, agonist, U2OS-CCR5), the 50% effective concentration (EC50) was 6 nM. Also, in the assay with hCCR5 [4], the EC50 is 4 nM, the “Emax ± SEM (%)” value stood at 108 ± 2% and the “pEC50 ± SEM” value was 8.42 ± 0.06.

The values above are taken from article PMC6935887 (Journal of Medicinal Chemistry, 2019).
